Most compounds without a hit are left out; they make up all but 2.8% or so of the library.
pPAFAH inh: inhibitors of human plasma PAF acetylhydrolase (pPAFAH); Q13093; recombinant pPAFAH, FP-rhodamine probe fluorescence polarization; inhibition, % at 3.39 µM; hit rate 1.5% among 330,000;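 active = inhibition above the mean inhibition across the screen plus 3 SD, cut at about 25% in these data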;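 also: inhibitors block binding of the rhodamine activity-based probe so polarization drops; 0% = enzyme with DMSO and 100% = wells lacking pPAFAH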
Target sequence (Q13093 whole entry, looked up): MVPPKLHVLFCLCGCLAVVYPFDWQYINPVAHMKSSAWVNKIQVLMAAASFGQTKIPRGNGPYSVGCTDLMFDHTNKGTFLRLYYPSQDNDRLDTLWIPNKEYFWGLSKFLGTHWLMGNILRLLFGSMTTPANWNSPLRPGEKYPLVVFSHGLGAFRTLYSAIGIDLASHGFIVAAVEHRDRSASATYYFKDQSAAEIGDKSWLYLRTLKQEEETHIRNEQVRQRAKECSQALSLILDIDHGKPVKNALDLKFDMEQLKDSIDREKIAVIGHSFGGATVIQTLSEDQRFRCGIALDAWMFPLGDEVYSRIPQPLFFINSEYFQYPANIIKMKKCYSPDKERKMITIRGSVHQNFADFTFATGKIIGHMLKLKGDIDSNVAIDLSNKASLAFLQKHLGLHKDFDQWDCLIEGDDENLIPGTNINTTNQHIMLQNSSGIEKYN
PAFAH1B2 FP inh: blocks human PAF acetylhydrolase 1b catalytic subunit 2; recombinant PAFAH1B2, FP-rhodamine activity probe, fluorescence polarization; inhibition, % at 3.39 µM; hit rate 1.2% among 340,000; AID 492953;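 active = inhibition above the mean of all tested compounds plus 3 SD, cut at about 24% in these data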;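 also: 0% = enzyme with DMSO and 100% = wells lacking PAFAH1B2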
PAFAH1B3 inh: PAFAH1B3 (human) inhibition; hit rate 0.28% among 340,000; recombinant PAFAH1B3, FP-rhodamine probe, fluorescence polarization; inhibition, % at 3.39 µM; Q15102;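 active = inhibition above the screen-wide average of all tested compounds plus 3 SD, cut at about 25% in these data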;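 also: 0% = enzyme with DMSO only and 100% = wells lacking PAFAH1B3 protein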
Target sequence (Q15102 whole entry, looked up): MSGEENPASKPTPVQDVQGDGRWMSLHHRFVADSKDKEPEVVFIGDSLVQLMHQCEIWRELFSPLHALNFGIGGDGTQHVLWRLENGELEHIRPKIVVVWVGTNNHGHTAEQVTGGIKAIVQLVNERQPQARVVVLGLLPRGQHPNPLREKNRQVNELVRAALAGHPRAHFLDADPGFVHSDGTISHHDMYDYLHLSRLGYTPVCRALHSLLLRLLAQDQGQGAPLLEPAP
HTRA1 inhibitor: inhibitors of human serine peptidase HTRA1 | inhibition, % at 5.96 µM | recombinant HTRA1, FP-rhodamine activity-based probe, fluorescence polarization | hit rate 0.5% among 340,000 | AID 504803 | Q92743; in the data active = inhibition above about 36%;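 also: 0% = enzyme with DMSO and 100% = wells lacking enzyme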
mABHD4 FP: inhibits mouse alpha/beta hydrolase domain 4. inhibition, % at 8.92 µM. purified mABHD4, FP-Rh probe fluorescence polarization. Q8VD66. hit rate 0.54% among 370,000. AID 720543;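 active = inhibition exceeding the mean over every tested compound plus 3 SD, cut at about 30% in these data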;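 also: 0% = plate median of compound wells and 100% = S159A mutant with DMSO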
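Test system: mABHD4 protein; Read-out basis: % inhibition; Incubation: 45 min + 60 min at 25 °C; Repeats: single replicate; Technique: fluorescence polarization with parallel and perpendicular emission, 525/598 nm; Compound: 8.92 µM, single dose; Benchmarks: full inhibition S159A mutant plus DMSO, zero as sample-well median.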
PAFAH2 FP inh: inhibitors of human PAFAH2 | Q99487 | recombinant PAFAH2, FP-rhodamine activity probe, fluorescence polarization | inhibition, % at 3.39 µM | hit rate 0.99% among 340,000 | AID 492956;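 active = inhibition above the mean over all tested compounds plus 3 SD, cut at about 30% in these data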;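 also: inhibitors block probe labeling of enzyme so polarization drops; 0% = enzyme with DMSO and 100% = wells lacking PAFAH2 protein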
PAFAH2 FP conf: confirmation of human PAFAH2 inhibitors; shares compounds with PAFAH2 FP inh; recombinant PAFAH2, FP-rhodamine activity probe, fluorescence polarization; inhibition, % at 3.39 µM; hit rate 65% among 2,300;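 active = mean inhibition over three repeats above a set limit taken from the earlier primary screen, cut at about 30% in these data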;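 also: inhibitor blocks binding of rhodamine activity probe so polarization falls; 0% = enzyme with DMSO and 100% = wells lacking PAFAH2 protein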
An asterisk follows results filed as active.

How did CCOc1ccc(C(=O)OCC(=O)NC(C)C)cc1 do in these assays?
pPAFAH inh: 2; PAFAH1B2 FP inh: -1; PAFAH1B3 inh: 0; HTRA1 inhibitor: 6; mABHD4 FP: -7; PAFAH2 FP inh: 55*; PAFAH2 FP conf: 43*

What do the screens show for `O=C(NCc1cccnc1)/C(=C/c1ccc(-c2cccc(Cl)c2)o1)S(=O)(=O)c1ccccc1`?
pPAFAH inh: 16; PAFAH1B2 FP inh: 0; PAFAH1B3 inh: -3; HTRA1 inhibitor: -13; mABHD4 FP: 6; PAFAH2 FP inh: 10

Results for O=C(COC(=O)CCc1c[nH]c(=O)[nH]1)Nc1cccc(Cl)c1 ?
pPAFAH inh: -3; PAFAH1B2 FP inh: -3; PAFAH1B3 inh: -9; HTRA1 inhibitor: -2; mABHD4 FP: 13; PAFAH2 FP inh: 35*; PAFAH2 FP conf: 29

Results for CSc1ccccc1NC(=O)COC(=O)/C=C/c1ccco1 ?
pPAFAH inh: 6; PAFAH1B2 FP inh: 4; PAFAH1B3 inh: -12; HTRA1 inhibitor: -3; PAFAH2 FP inh: 63*; PAFAH2 FP conf: 44*

Results for C=CCNC(=S)Nc1sc2c(c1C(N)=O)CCCC2 ?
pPAFAH inh: 3; mABHD4 FP: 8

Results for Cc1ccccc1C(=O)NC1CCCCN(Cc2cccc(C(F)(F)F)c2)C1=O (stereo unspecified) ?
mABHD4 FP: -6

Results for CC(COc1ccc(Br)cc1)CN1CCC(C(O)(c2ccccc2)c2ccccc2)CC1 (stereo unspecified) ?
mABHD4 FP: 12

How did O=C(COC(=O)C1CC2CCCC(C1)C2=O)Nc1ccccc1 (stereo unspecified) do in these assays?
pPAFAH inh: 2; PAFAH1B2 FP inh: 1; PAFAH1B3 inh: 11; HTRA1 inhibitor: 14; mABHD4 FP: 2; PAFAH2 FP inh: 64*; PAFAH2 FP conf: 60*

What do the screens show for `O=C(O)CCc1[nH]c2ccccc2c1Sc1ccccc1`?
pPAFAH inh: 10; PAFAH1B2 FP inh: 10; PAFAH1B3 inh: 4; HTRA1 inhibitor: 4; mABHD4 FP: 0; PAFAH2 FP inh: 31*; PAFAH2 FP conf: 25

Results for COc1ccc2oc(C(=O)OCC(=O)NC3CCCCC3)c(C)c2c1 ?
pPAFAH inh: 14; PAFAH1B2 FP inh: 2; PAFAH1B3 inh: -5; HTRA1 inhibitor: -15; mABHD4 FP: -2; PAFAH2 FP inh: 64*; PAFAH2 FP conf: 57*

How did Cc1ccc(S(=O)(=O)/N=C2/C=C(C3C(=O)CC(C)(C)CC3=O)C(=O)c3ccccc32)cc1 do in these assays?
pPAFAH inh: 8; PAFAH1B2 FP inh: 2; PAFAH1B3 inh: 10; HTRA1 inhibitor: -5; mABHD4 FP: 15; PAFAH2 FP inh: -2

How did C#CCNC(=O)C[C@@H]1C(=O)N2CCCC3=C2[C@@]1(C(=O)OCC)CCC3 do in these assays?
mABHD4 FP: -7

How did CC(C)CC(NC(=O)C1CCC(=O)N1C(=O)OCc1ccccc1)C(=O)NC(Cc1ccccc1)C(N)=O (stereo unspecified) do in these assays?
pPAFAH inh: 4; PAFAH1B2 FP inh: 7; PAFAH1B3 inh: 1; HTRA1 inhibitor: -6; mABHD4 FP: -1; PAFAH2 FP inh: 52*; PAFAH2 FP conf: 48*

What do the screens show for `Nc1ccc(N2CCN(c3ccc(F)cc3)CC2)cc1`?
pPAFAH inh: 0; PAFAH1B2 FP inh: -2; PAFAH1B3 inh: 5; HTRA1 inhibitor: 28; mABHD4 FP: 8; PAFAH2 FP inh: -2

Results for O=C(NC1CCCCN(Cc2cccc(C(F)(F)F)c2)C1=O)c1cccc([N+](=O)[O-])c1 (stereo unspecified) ?
mABHD4 FP: 1

What do the screens show for `COc1cc(C2OC(=O)c3ccccc3S2)cc(OC)c1OC` (stereo unspecified)?
pPAFAH inh: 3; PAFAH1B2 FP inh: 2; PAFAH1B3 inh: 7; HTRA1 inhibitor: 4; mABHD4 FP: 0; PAFAH2 FP inh: 6

How did COc1cc2nc(COc3ccccc3[N+](=O)[O-])oc(=O)c2cc1OC do in these assays?
pPAFAH inh: 5; PAFAH1B2 FP inh: 1; PAFAH1B3 inh: 6; HTRA1 inhibitor: -1; mABHD4 FP: 7; PAFAH2 FP inh: 50*; PAFAH2 FP conf: 69*

How did CN1C(=O)C[C@@](C#N)(C(=O)NCc2ccccc2)[C@H]1c1ccccc1 do in these assays?
mABHD4 FP: 1

How did COc1ccccc1/C=C/C(=O)OCC(=O)Nc1c(F)cccc1F do in these assays?
pPAFAH inh: 12; PAFAH1B2 FP inh: -2; PAFAH1B3 inh: 3; HTRA1 inhibitor: 8; mABHD4 FP: -4; PAFAH2 FP inh: 53*; PAFAH2 FP conf: 63*

What do the screens show for `Cc1ccc(C(=O)ONc2ccc(N=NC(=O)c3ccccc3O)cc2)cc1`?
pPAFAH inh: -6; PAFAH1B2 FP inh: 6; PAFAH1B3 inh: 10; HTRA1 inhibitor: 24; mABHD4 FP: 14; PAFAH2 FP inh: 45*; PAFAH2 FP conf: 22

Results for O=C(O)c1ccc(/C=N/NC(=O)c2ccc(NS(=O)(=O)c3cccs3)cc2)cc1 ?
pPAFAH inh: 2; PAFAH1B2 FP inh: -2; PAFAH1B3 inh: 11; HTRA1 inhibitor: -15; mABHD4 FP: -9; PAFAH2 FP inh: -3

What do the screens show for `CCOC(=O)N(C)[C@H]1C[C@H]2c3[nH]c4cccc(-c5cccc(F)c5)c4c3CCN2C(=O)[C@H]1[C@H](C)O`?
mABHD4 FP: -2

How did COc1ccc(CN2C(=O)c3cccnc3C2=O)cc1S(=O)(=O)N1CCOc2ccc(Cl)cc21 do in these assays?
pPAFAH inh: 0; PAFAH1B2 FP inh: -1; PAFAH1B3 inh: 9; HTRA1 inhibitor: -8; mABHD4 FP: 5; PAFAH2 FP inh: 30*; PAFAH2 FP conf: 18

Results for CC1(C)C(=O)OC(c2cccn2-c2ccc([N+](=O)[O-])cc2)C(C)(C)C1=O (stereo unspecified) ?
pPAFAH inh: 2; PAFAH1B2 FP inh: 10; PAFAH1B3 inh: 9; HTRA1 inhibitor: -1; mABHD4 FP: -2; PAFAH2 FP inh: 0

How did COc1cc(/C=C/C(=O)OCC(=O)NCCC2=CCCCC2)ccc1O do in these assays?
pPAFAH inh: 14; PAFAH1B2 FP inh: 3; PAFAH1B3 inh: -5; HTRA1 inhibitor: -6; mABHD4 FP: -3; PAFAH2 FP inh: 57*; PAFAH2 FP conf: 63*

What do the screens show for `Cc1cc(C(=O)OCC(=O)NC(C)C)c(C)o1`?
pPAFAH inh: -5; PAFAH1B2 FP inh: 6; PAFAH1B3 inh: -3; HTRA1 inhibitor: 5; mABHD4 FP: -2; PAFAH2 FP inh: 10

How did COc1ccc(-c2ccc3c(N)c(C(=O)c4ccc(OC)c(OC)c4)sc3n2)cc1 do in these assays?
pPAFAH inh: 5; PAFAH1B2 FP inh: 0; PAFAH1B3 inh: 1; HTRA1 inhibitor: -11; mABHD4 FP: -2; PAFAH2 FP inh: 4

Results for Cc1sc2nc(-c3ccccc3)oc(=O)c2c1C ?
pPAFAH inh: 3; PAFAH1B2 FP inh: 2; PAFAH1B3 inh: 6; HTRA1 inhibitor: -18; mABHD4 FP: -12; PAFAH2 FP inh: 81*; PAFAH2 FP conf: 65*

Screens (PubChem)
